Experimental findings from ChEMBL document CHEMBL4190362, “Synthesis, biological evaluation and quantitative structure-active relationships of 1,3-thiazolidin-4-one derivatives. A promising chemical scaffold endowed with high antifungal potency and low cytotoxicity” (Eur J Med Chem, 2017) are described below.

One series has as its system Staphylococcus aureus. The series can be described thus: Antibacterial activity against Staphylococcus aureus assessed as inhibition of microbial growth incubated for 18 to 22 hrs by broth microdilution method. The format is functional. The essentials: (§1)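 Broth microdilution in Mueller-Hinton II broth following NCCLS recommendations; compounds dissolved in DMSO.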
On the technique in general: Broth dilution looks for growth in wells or tubes with falling amounts of substance.

The test system of a further series is Staphylococcus warneri. As to the kind of experiment: Antibacterial activity against Staphylococcus warneri assessed as inhibition of microbial growth incubated for 18 to 22 hrs by broth microdilution method. The format is functional. The method, boiled down: as §1
For a further series, the system named is Enterococcus faecalis. The series can be described thus: Antibacterial activity against Streptococcus faecalis assessed as inhibition of microbial growth incubated for 18 to 22 hrs by broth microdilution method. The format is functional. The essentials: as §1
For a further series, the system named is Escherichia coli. The series can be described thus: Antibacterial activity against Escherichia coli assessed as inhibition of microbial growth incubated for 18 to 22 hrs by broth microdilution method. In kind it is functional. The method, boiled down: as §1
The test system of the next series is Proteus mirabilis. The series can be described thus: Antibacterial activity against Proteus mirabilis assessed as inhibition of microbial growth incubated for 18 to 22 hrs by broth microdilution method. The format is functional. The essentials: as §1
In the next series the test system is Enterobacter. The series can be described thus: Antibacterial activity against Enterobacter spp. assessed as inhibition of microbial growth incubated for 18 to 22 hrs by broth microdilution method. The format is functional. The essentials: as §1
In another series the test system is Klebsiella oxytoca. The series can be described thus: Antibacterial activity against Klebsiella oxytoca assessed as inhibition of microbial growth incubated for 18 to 22 hrs by broth microdilution method. The format is functional. The essentials: as §1
The test system of another series is Candida albicans. As to the kind of experiment: Antifungal activity against Candida albicans clinical isolates assessed as inhibition of microbial growth incubated for 24 hrs by broth microdilution method. The format is functional. The essentials: (§2)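 Twenty-two clinical Candida isolates (8 C. albicans, 4 C. glabrata, 3 C. tropicalis, 3 C. krusei, 2 C. parapsilosis, 2 C. sake) were identified by colony morphology and biochemistry and subcultured at 35 °C for purity. Compounds were dissolved in DMSO and tested by broth microdilution in Sabouraud dextrose broth per NCCLS/CLSI/EUCAST guidance. Values are geometric mean MIC per species (µg/mL).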

The subject of a further series is Nakaseomyces glabratus. As to the kind of experiment: Antifungal activity against Candida glabrata clinical isolates assessed as inhibition of microbial growth incubated for 24 hrs by broth microdilution method. The format is functional. The method, boiled down: as §2
Another series relates to Candida tropicalis. As to the kind of experiment: Antifungal activity against Candida tropicalis clinical isolates assessed as inhibition of microbial growth incubated for 24 hrs by broth microdilution method. In kind it is functional. The essentials: as §2
The next series relates to Pichia kudriavzevii. The series can be described thus: Antifungal activity against Candida krusei clinical isolates assessed as inhibition of microbial growth incubated for 24 hrs by broth microdilution method. In kind it is functional. The essentials: as §2
Another series deals with Candida parapsilosis. As to the kind of experiment: Antifungal activity against Candida parapsilosis clinical isolates assessed as inhibition of microbial growth incubated for 24 hrs by broth microdilution method. To be noted: Lodderomyces parapsilosis. The format is functional. The method, boiled down:
as §2

A further series deals with [Candida] sake. The series can be described thus: Antifungal activity against Candida sake clinical isolates assessed as inhibition of microbial growth incubated for 24 hrs by broth microdilution method. The format is functional. To be noted: Fermentozyma sake. The method, boiled down: as §2
Series [1] can be described thus: Cytotoxicity against human Hep2 cells assessed as reduction in cell viability incubated for 24 hrs by trypan blue dye exclusion assay. In kind it is cell-based. To be noted: HEp-2 cells. The method, boiled down:
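Hep2 (human laryngeal epidermoid carcinoma) cells were exposed to five concentrations from 0.05 to 100 µg/mL for 24 h at 37 °C, and viability was scored by Trypan Blue exclusion as survival fraction. Controls were medium alone, DMSO-treated cells and 1 mM sodium nitroprusside. CC50 is the mean ± SD of at least three independent experiments.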

Series [2] can be described thus: Selectivity index, ratio of CC50 for human Hep2 cells to MIC for Candida albicans clinical isolates. In kind it is toxicity. To be noted: HEp-2 cells, read-out: Selectivity Index. The method, boiled down:
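Calculated as Hep2 CC50 (Trypan Blue exclusion, 24 h, 37 °C) divided by MIC against C. albicans.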

Series [3] relates to Streptococcus alpha-hemolyticus (Streptococcus sp.). As to the kind of experiment: Antibacterial activity against Streptococcus Streptococcus alpha hemolyticus assessed as inhibition of microbial growth incubated for 18 to 22 hrs by broth microdilution method.

Structures are written as SMILES. Values after ≈ are worked out from the molar mass of the structure shown.

Usually MIC stands for the lowest concentration that inhibits growth of the organism. What is called CC50 is the concentration that lowers cell viability or growth by half. For the compound `CC(C)=N/N=C1\NC(=O)CS1`, the MIC in the series on Staphylococcus aureus, with Staphylococcus warneri, in the series on Enterococcus faecalis, with Escherichia coli, with Proteus mirabilis and in the series with Enterobacter was not below 256 µg/mL throughout. The MIC was not below 256 µg/mL with Klebsiella oxytoca; 2 µg/mL in the series on Candida albicans; 2 µg/mL with Nakaseomyces glabratus; 2 µg/mL with Candida tropicalis; 2 µg/mL in the series on Pichia kudriavzevii; 2 µg/mL in the series on Candida parapsilosis. In addition, the MIC is 2 µg/mL in series [Candida] sake and not below 256 µg/mL in series [3]. The CC50 at 24 h in series [1] came out at 68.4 µg/mL (≈ 399 µM). Also, the selectivity ratio in series [2] was found to be 34.

Regarding `CCC/C(C)=N\N=C1/NC(=O)CS1`, the minimum inhibitory concentration (MIC) in the series on Staphylococcus aureus, in the series on Staphylococcus warneri, in the series on Enterococcus faecalis, in the series with Escherichia coli, in the series with Proteus mirabilis and in the series with Enterobacter was not below 256 µg/mL in each case. Also, the minimal inhibitory concentration (MIC) with Klebsiella oxytoca was not below 256 µg/mL; in the series on Candida albicans it was 2 µg/mL; with Nakaseomyces glabratus, 2 µg/mL; in the series with Candida tropicalis, 2 µg/mL; in the series with Pichia kudriavzevii, 2 µg/mL; in the series with Candida parapsilosis, 2 µg/mL. The figures for the MIC in series [Candida] sake and in series [3] were 2 µg/mL and not below 256 µg/mL, respectively. Further, the 50% cytotoxic concentration (CC50) at 24 h in [1] is 93.4 µg/mL (≈ 469 µM). The selectivity ratio in series [2] came to 46.5.

Regarding `O=C1CS/C(=N/N=C\c2cccc3ccccc23)N1`, the MIC in the series on Staphylococcus aureus, in the series on Staphylococcus warneri, with Enterococcus faecalis, with Escherichia coli, in the series with Proteus mirabilis and with Enterobacter was not below 256 µg/mL throughout. Also, the minimum inhibitory concentration (MIC) is not below 256 µg/mL in the series with Klebsiella oxytoca; 256 µg/mL in the series with Candida albicans; 256 µg/mL with Nakaseomyces glabratus; 256 µg/mL with Candida tropicalis; 256 µg/mL in the series with Pichia kudriavzevii; 256 µg/mL with Candida parapsilosis. Further, the MIC in series [Candida] sake is 256 µg/mL; in [3] it was not below 256 µg/mL.

As to `C/C(=N/N=C1\NC(=O)CS1)c1ccc2ccccc2c1`, the minimal inhibitory concentration (MIC) in the series on Staphylococcus aureus, in the series with Staphylococcus warneri, with Enterococcus faecalis, in the series on Escherichia coli, in the series on Proteus mirabilis and with Enterobacter was not below 256 µg/mL each time. In addition, the MIC was not below 256 µg/mL in the series with Klebsiella oxytoca; 32 µg/mL in the series with Candida albicans; 16 µg/mL in the series on Nakaseomyces glabratus; 32 µg/mL in the series on Candida tropicalis; 16 µg/mL in the series with Pichia kudriavzevii; 256 µg/mL with Candida parapsilosis. Further, the minimal inhibitory concentration (MIC) in [Candida] sake is 256 µg/mL; in [3] it was not below 256 µg/mL.

With `C/C(=N/N=C1\NC(=O)CS1)c1cc2ccccc2oc1=O`, the MIC in the series on Staphylococcus aureus, with Staphylococcus warneri, in the series on Enterococcus faecalis, in the series on Escherichia coli, in the series on Proteus mirabilis and with Enterobacter was not below 256 µg/mL throughout. For the same compound, the minimum inhibitory concentration (MIC) in the series with Klebsiella oxytoca was not below 256 µg/mL; with Candida albicans it was 256 µg/mL; with Nakaseomyces glabratus, 16 µg/mL; in the series on Candida tropicalis, 256 µg/mL; in the series on Pichia kudriavzevii, 256 µg/mL; in the series with Candida parapsilosis, 256 µg/mL. In addition, the minimal inhibitory concentration (MIC) is 256 µg/mL in series [Candida] sake and not below 256 µg/mL in series [3].

As to `C/C(=N/N=C1/SCC(=O)N1Cc1ccccc1)c1cccnc1`, the minimum inhibitory concentration (MIC) in the series on Staphylococcus aureus, in the series with Staphylococcus warneri, in the series with Enterococcus faecalis, in the series with Escherichia coli, with Proteus mirabilis and in the series with Enterobacter was not below 256 µg/mL each time. Further, the minimal inhibitory concentration (MIC) in the series with Klebsiella oxytoca is not below 256 µg/mL; with Candida albicans, 2 µg/mL; in the series with Nakaseomyces glabratus, 2 µg/mL; in the series with Candida tropicalis, 2 µg/mL; with Pichia kudriavzevii it was 2 µg/mL; with Candida parapsilosis it was 2 µg/mL. Besides, in series [Candida] sake, the MIC amounted to 2 µg/mL. Moreover, in series [1], the cytotoxic concentration (CC50) at 24 h was 37.4 µg/mL (≈ 115 µM). Moreover, the selectivity ratio in series [2] was 18.5.

Regarding `C/C(=N/N=C1\NC(=O)CS1)c1ccc2ccc3ccccc3c2c1`, the MIC in the series on Staphylococcus aureus, in the series on Staphylococcus warneri, with Enterococcus faecalis, with Escherichia coli, in the series with Proteus mirabilis and in the series with Enterobacter was not below 256 µg/mL throughout. The minimal inhibitory concentration (MIC) in the series on Klebsiella oxytoca is not below 256 µg/mL; in the series on Candida albicans, 4 µg/mL; in the series on Nakaseomyces glabratus it was 4 µg/mL; in the series with Candida tropicalis, 4 µg/mL; with Pichia kudriavzevii, 8 µg/mL; in the series on Candida parapsilosis it was 16 µg/mL. Also, the minimum inhibitory concentration (MIC) was 16 µg/mL in series [Candida] sake and not below 256 µg/mL in series [3].

In the case of `C/C(=N/N=C1\NC(=O)CS1)c1cccc2ccccc12`, the minimum inhibitory concentration (MIC) in the series with Staphylococcus aureus, in the series on Staphylococcus warneri, in the series on Enterococcus faecalis, with Escherichia coli, in the series on Proteus mirabilis and in the series on Enterobacter was not below 256 µg/mL in each case. Further, the minimal inhibitory concentration (MIC) with Klebsiella oxytoca is not below 256 µg/mL; in the series on Candida albicans, 2 µg/mL; in the series with Nakaseomyces glabratus, 2 µg/mL; in the series with Candida tropicalis it was 16 µg/mL; with Pichia kudriavzevii, 16 µg/mL; in the series with Candida parapsilosis, 2 µg/mL. For the same compound, the MIC in [Candida] sake was 2 µg/mL; in series [3], not below 256 µg/mL.

`CC(=O)c1ccc(/C(C)=N\N=C2/NC(=O)CS2)cc1`: the MIC with Staphylococcus aureus, in the series on Staphylococcus warneri, with Enterococcus faecalis, in the series on Escherichia coli, in the series with Proteus mirabilis and in the series on Enterobacter was not below 256 µg/mL throughout. Also, the minimal inhibitory concentration (MIC) in the series with Klebsiella oxytoca is not below 256 µg/mL; in the series on Candida albicans, 2 µg/mL; in the series on Nakaseomyces glabratus it was 2 µg/mL; with Candida tropicalis, 2 µg/mL; in the series on Pichia kudriavzevii, 8 µg/mL; with Candida parapsilosis, 2 µg/mL. For the same compound, the MIC in [Candida] sake was 8 µg/mL; in series [3], not below 256 µg/mL.

On to `C/C(=N/N=C1\NC(=O)CS1)c1ccc2c(c1)OCCO2`, for which the MIC with Staphylococcus aureus, in the series with Staphylococcus warneri, in the series with Enterococcus faecalis, with Escherichia coli, in the series with Proteus mirabilis and with Enterobacter was not below 256 µg/mL throughout. The minimum inhibitory concentration (MIC) was not below 256 µg/mL with Klebsiella oxytoca; 4 µg/mL in the series on Candida albicans; 4 µg/mL in the series with Nakaseomyces glabratus; 4 µg/mL with Candida tropicalis; 8 µg/mL with Pichia kudriavzevii; 16 µg/mL in the series with Candida parapsilosis. For the same compound, the minimum inhibitory concentration (MIC) in [Candida] sake was 8 µg/mL; in series [3], not below 256 µg/mL.

Take `O=C1CS/C(=N/N=C2CCCCC2)N1Cc1ccccc1`: the MIC in the series on Staphylococcus aureus, with Staphylococcus warneri, in the series with Enterococcus faecalis, with Escherichia coli, with Proteus mirabilis and in the series on Enterobacter was not below 256 µg/mL each time. The MIC was not below 256 µg/mL with Klebsiella oxytoca; 2 µg/mL in the series with Candida albicans; 2 µg/mL in the series with Nakaseomyces glabratus; 2 µg/mL in the series on Candida tropicalis; 2 µg/mL in the series on Pichia kudriavzevii; 2 µg/mL in the series with Candida parapsilosis. The MIC in [Candida] sake was determined as 2 µg/mL. Besides, in [1], the half-maximal cytotoxic concentration (CC50) at 24 h was found to be 22.8 µg/mL (≈ 75.6 µM). In addition, the selectivity ratio in [2] turned out to be 11.

Regarding `Clc1ccccc1C(c1ccccc1)(c1ccccc1)n1ccnc1` [CLOTRIMAZOLE], the minimal inhibitory concentration (MIC) (with Candida albicans; in the series on Nakaseomyces glabratus; with Candida tropicalis; with Pichia kudriavzevii; with Candida parapsilosis; in series [Candida] sake) was 2 µg/mL in each case. The CC50 at 24 h in [1] was found to be 38.8 µg/mL (≈ 113 µM). In addition, in [2], the selectivity ratio is 19.
